Laboratory results as given in ChEMBL document CHEMBL1133165, “Synthesis and cytostatic activity of substituted 6-phenylpurine bases and nucleosides: application of the Suzuki-Miyaura cross-coupling reactions of 6-chloropurine derivatives with phenylboronic acids” (J Med Chem, 2000).

What was measured:
[1] = test system: CCRF-CEM; assay: In vitro inhibition of cell growth (Cytostatic activity) of human T-lymphoblastoid CCRF-CEM cell line (ATCC CCL 119); inhibition @ 10 uM/L; assay type: functional
[2] = test system: HeLa; assay: In vitro inhibition of cell growth (Cytostatic activity) of human cervix carcinoma HeLa S3 cells (ATCC CCL 2.2); inhibition @ 10 uM/L; assay type: functional
[3] = test system: L1210; assay: In vitro inhibition of cell growth (Cytostatic activity) of mouse leukemia L1210 cells (ATCC CCL 219); inhibition @ 10 uM/L; assay type: functional
[4] = test system: CCRF-CEM; assay: In vitro inhibition of cell growth (Cytostatic activity) of human T-lymphoblastoid CCRF-CEM cell line (ATCC CCL 119); assay type: functional, cell-based
Procedure, shortened: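 CCRF-CEM cells grown in RPMI 1640 with L-glutamine (0.3 g/L) and 10% bovine serum, seeded at 10⁵ mL^-1. After 24 h at 37 °C under CO₂, compounds were added at five concentrations. Cells were counted with a cell counter 72 h after addition. IC50 values were derived from the counts.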

[5] = test system: HeLa; assay: In vitro inhibition of cell growth (Cytostatic activity) of human cervix carcinoma HeLa S3 cells (ATCC CCL 2.2); assay type: functional, cell-based
[6] = test system: L1210; assay: In vitro inhibition of cell growth (Cytostatic activity) of mouse leukemia L1210 cells (ATCC CCL 219); assay type: functional, cell-based

| SMILES | IC50 [4] [µM] | IC50 [5] [µM] | IC50 [6] [µM] | Inhibition [1] [%] | Inhibition [2] [%] | Inhibition [3] [%] |
| --- | --- | --- | --- | --- | --- | --- |
| CC(=O)OC[C@H]1O[C@@H](n2cnc3c(-c4ccccc4C)ncnc32)[C@H](OC(C)=O)[C@@H]1OC(C)=O |  |  |  | <20 | <20 | <20 |
| CC(=O)OC[C@H]1O[C@@H](n2cnc3c(-c4ccc(F)cc4)ncnc32)[C@H](OC(C)=O)[C@@H]1OC(C)=O | 4 | 15 |  |  |  | <20 |
| OC[C@H]1OC(n2cnc3c(-c4ccc(Cl)cc4)ncnc32)[C@H](O)[C@@H]1O (some centres not stated) | 0.9 | 5 |  |  |  |  |
| Cc1ccccc1-c1ncnc2c1ncn2C1O[C@H](CO)[C@@H](O)[C@H]1O (some centres not stated) |  |  |  | <20 | <20 | <20 |
| COc1ccc(-c2ncnc3c2ncn3C2O[C@H](CO)[C@@H](O)[C@H]2O)cc1 (some centres not stated) | 0.25 | 4.3 | 1.5 |  |  |  |
| CC(=O)OC[C@H]1O[C@@H](n2cnc3c(-c4ccc(F)cc4F)ncnc32)[C@H](OC(C)=O)[C@@H]1OC(C)=O |  |  |  | <20 | <20 | <20 |
| COc1cccc(-c2ncnc3c2ncn3[C@@H]2O[C@H](COC(C)=O)[C@@H](OC(C)=O)[C@H]2OC(C)=O)c1 |  |  |  | <20 | <20 | <20 |
| OC[C@H]1OC(n2cnc3c(-c4ccc(F)cc4)ncnc32)[C@H](O)[C@@H]1O (some centres not stated) | 0.75 | 2.5 | 4.5 |  |  |  |
| CC(=O)OC[C@H]1O[C@@H](n2cnc3c(-c4ccc(C)cc4)ncnc32)[C@H](OC(C)=O)[C@@H]1OC(C)=O |  |  |  | <20 | <20 | <20 |

Continued by falling IC50 [4], values first:

| IC50 [4] [µM] | IC50 [5] [µM] | IC50 [6] [µM] | SMILES | Inhibition [1] [%] | Inhibition [2] [%] | Inhibition [3] [%] |
| --- | --- | --- | --- | --- | --- | --- |
| 10.5 |  |  | CC(=O)OC[C@H]1O[C@@H](n2cnc3c(-c4ccccc4)ncnc32)[C@H](OC(C)=O)[C@@H]1OC(C)=O |  | <20 | <20 |
| 8.3 | 15 |  | CC(=O)OC[C@H]1O[C@@H](n2cnc3c(-c4ccc(F)c(F)c4)ncnc32)[C@H](OC(C)=O)[C@@H]1OC(C)=O |  |  | <20 |
| 4.8 |  |  | COc1cccc(-c2ncnc3c2ncn3C2O[C@H](CO)[C@@H](O)[C@H]2O)c1 (some centres not stated) |  |  |  |
| 4.3 |  |  | CC(=O)OC[C@H]1O[C@@H](n2cnc3c(-c4ccc(Cl)cc4)ncnc32)[C@H](OC(C)=O)[C@@H]1OC(C)=O |  | <20 | <20 |
| 4.3 | 19 | 17 | COc1ccc(-c2ncnc3c2ncn3[C@@H]2O[C@H](COC(C)=O)[C@@H](OC(C)=O)[C@H]2OC(C)=O)cc1 |  |  |  |
| 3.8 |  |  | CCOc1ccc(-c2ncnc3c2ncn3[C@@H]2O[C@H](COC(C)=O)[C@@H](OC(C)=O)[C@H]2OC(C)=O)cc1 |  | <20 | <20 |
| 1.5 |  |  | Cc1ccc(-c2ncnc3c2ncn3C2O[C@H](CO)[C@@H](O)[C@H]2O)cc1 (some centres not stated) |  |  |  |
| 1.4 | 2.5 | 20 | OC[C@H]1OC(n2cnc3c(-c4ccc(F)c(F)c4)ncnc32)[C@H](O)[C@@H]1O (some centres not stated) |  |  |  |
| 0.7 | 2.7 | 9 | OC[C@H]1O[C@@H](n2cnc3c(-c4ccccc4)ncnc32)[C@H](O)[C@@H]1O |  |  |  |
| 0.6 | 5 | 2.5 | CCOc1ccc(-c2ncnc3c2ncn3C2O[C@H](CO)[C@@H](O)[C@H]2O)cc1 (some centres not stated) |  |  |  |
